High-throughput results as filed in PubChem.
A selection: hits, their analogues and other compounds. The true share with any hit is near 3.1%.
NS3 helicase inh – blocks Hepatitis C virus NS3 helicase unwinding | NS3 helicase DNA unwinding, Cy5 molecular beacon fluorescence | inhibition, % at 10.9 µM | 290,000 tested, 0.56% active;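 active = inhibition above the mean of all tested compounds plus 3 SD, set per campaign, cut at about 35% in these data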;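 also: 0% = DMSO wells and 100% = thioflavine S control wells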
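Test system: hepatitis C virus NS3 helicase domain fragment enzyme. Also added: annealed dual-labelled DNA beacon duplex, ATP-started. Timing: 60 min unwinding reaction at 25 °C after ATP addition. Technique: Cy5 fluorescence. Measure: % inhibition of unwinding.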
VIM-2 inhibitor – inhibitors of Pseudomonas aeruginosa VIM-2 metallo-beta-lactamase; 290,000 tested, 0.89% active; purified VIM-2, nitrocefin hydrolysis, epi-absorbance fluorescence; inhibition, % at 5.6 µM;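 active = inhibition above the mean of all tested compounds plus 3 SD, cutoff set per screening run, cut at about 7.5% in these data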;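 also: red hydrolysis product quenches plate fluorescence so inhibitors raise well fluorescence; 0% = enzyme with DMSO and 100% = DMSO without enzyme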
core dimer inh – HCV core protein dimerization inhibition; TR-FRET GST/Flag-core106 dimerization, 1536-well; inhibition, % at 5 µM; 300,000 tested, 0.33% active;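 active = inhibition above the mean of all tested compounds plus 3 SD, set per screening campaign, cut at about 45% in these data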
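Assay system: Tagged HCV core106 pair (GST and Flag) | Buffer or medium: KF-containing HEPES buffer, pH 7.45, DTT, CHAPS, BSA | Also added: Eu donor and XL665 acceptor anti-tag antibodies | Dosing: One concentration, 5 µM, in 0.5% DMSO | Timing: 4 h at 22.5 °C | Technique: TR-FRET 671 and 617 nm emission | Repeats: Singlicate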
IMP-1 inh – blocks Pseudomonas aeruginosa IMP-1 metallo-beta-lactamase | purified IMP-1, nitrocefin hydrolysis, epi-absorbance fluorescence | inhibition, % at 5.6 µM | 290,000 tested, 0.45% active;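 active = inhibition above the mean plus 3 SD of all compounds in the same screening run, cut at about 4.5% in these data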;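 also: 0% = IMP-1 with DMSO and 100% = DMSO wells lacking enzyme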
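assay system = purified recombinant IMP-1 metallo-beta-lactamase enzyme | schedule = 15 min preincubation plus 25 min reaction at 25 °C | signal = Epi-absorbance fluorescence, 480 nm excitation, 530 nm emission | read-out basis = percent inhibition from optical density relative to buffer-blank wells | controls = IMP-1 with DMSO as 0%, enzyme-free DMSO as 100%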
PHOSPHO1 block – inhibitors of human PHOSPHO1 phosphatase; 290,000 tested, 1.1% active; recombinant PHOSPHO1, absorbance phosphatase assay; Q8TCT1; inhibition, % at 13.3 µM; in the data active = inhibition above about 60%
Target sequence (Q8TCT1 whole entry, looked up): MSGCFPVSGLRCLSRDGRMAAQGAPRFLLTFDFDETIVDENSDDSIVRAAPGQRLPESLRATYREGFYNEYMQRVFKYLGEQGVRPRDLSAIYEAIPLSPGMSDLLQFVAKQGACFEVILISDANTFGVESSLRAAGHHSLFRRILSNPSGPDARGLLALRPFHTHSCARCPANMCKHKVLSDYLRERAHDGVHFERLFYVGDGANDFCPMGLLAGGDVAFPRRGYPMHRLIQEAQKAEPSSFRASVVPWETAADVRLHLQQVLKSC
UBC9 SUMO inh – SUMOylation inhibition | HTRF SUMOylation assay, SAE1/SAE2 + UBC9, in vitro | inhibition, % at 35 µM | 290,000 tested, 0.36% active | AID 2006; in the data active = inhibition above about 50%, passing the limit was not always enough
VIM-2 inh confirm – VIM-2 inhibition, confirmation assay; shares compounds with IMP-1 inh; purified VIM-2 enzyme, nitrocefin absorbance; inhibition, % at 5.6 µM; 200 tested, 73% active; in the data active = inhibition above about 8%;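 also: 0% = enzyme with vehicle and 100% = no enzyme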
TEM-1 counter – blocks E. coli TEM-1 beta-lactamase, VIM-2 IMP-1 counter-screen; shares compounds with IMP-1 inh; nitrocefin absorbance inhibition; inhibition, % at 5.6 µM; 200 tested, 50% active; AID 2184; in the data active = inhibition above about 0.66%
Target sequence (P62593 whole entry, looked up): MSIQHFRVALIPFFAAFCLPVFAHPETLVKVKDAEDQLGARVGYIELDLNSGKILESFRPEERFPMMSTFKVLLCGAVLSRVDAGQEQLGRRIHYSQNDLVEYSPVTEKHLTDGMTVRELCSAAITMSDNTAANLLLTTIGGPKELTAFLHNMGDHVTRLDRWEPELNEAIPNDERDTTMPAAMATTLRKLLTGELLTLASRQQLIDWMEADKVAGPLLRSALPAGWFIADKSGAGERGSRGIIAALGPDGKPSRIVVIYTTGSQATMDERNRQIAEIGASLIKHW
IMP-1 inh conf – confirmation of P. aeruginosa IMP-1 metallo-beta-lactamase inhibitors | 200 tested, 60% active | AID 2189 | shares compounds with IMP-1 inh | purified IMP-1 enzyme, absorbance substrate hydrolysis | inhibition, % at 5.6 µM; in the data active = inhibition above about 4.9%;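 also: 0% = enzyme with vehicle and 100% = vehicle without enzyme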
NS3 helicase cf – HCV NS3 helicase inhibition, confirmation assay. shares compounds with NS3 helicase inh. inhibition, % at 10.9 µM. AID 1943. NS3 helicase DNA unwinding, Cy5 molecular beacon fluorescence. 1,600 tested, 31% active;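 active = inhibition above the mean of all tested compounds plus 3 SD, cutoff set per campaign, cut at about 36% in these data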
FID counter trip – intercalator displacement, NS3 helicase counter-screen; AID 1945; DNA fluorescent intercalator displacement, fluorescence; 1,600 tested, 4% active; inhibition, % at 7.9 µM; shares compounds with NS3 helicase inh; in the data active = inhibition above about 37%;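 also: 0% = vehicle and 100% = reference compound; higher means more displacement of ethidium bromide from the DNA hairpin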
DNA FID DR – DNA intercalator displacement in dose response | shares compounds with NS3 helicase inh | 120 tested, under 10 active | fluorescent intercalator displacement from DNA, fluorescence | IC50, µM; call rule not given here
An asterisk follows results filed as active; ? = inconclusive; . = no result given.

SMILES | NS3 helicase inh | VIM-2 inhibitor | core dimer inh | IMP-1 inh | PHOSPHO1 block | UBC9 SUMO inh | NS3 helicase cf | FID counter trip | others
COc1cc2cc3c(N)c(C(=O)Nc4sc(C)c(C)c4C#N)sc3nc2cc1OC | 36.9* | -1.2 | 2.6 | 2.3 | -16.0 | 36.5 | 49.9* | -14.0 | DNA FID DR=>79.4
Cc1ccccc1C(=O)c1cccn1CC(=O)NCCCN1CCc2ccccc2C1 | -17.4 | -1.4 | 2.8 | -2.0 | -5.3 | 4.6 | . | .
COc1cc(/C=C2\SC(=S)N(C(C(=O)O)c3ccccc3)C2=O)ccc1O (stereo unspecified) | 43.3* | 6.7 | -2.6 | -5.2 | 32.7 | 12.5 | 74.6* | -1.2
COc1ccc(Cc2nnc(SC(C)C(=O)Nc3ccc(F)cc3Cl)o2)cc1 (stereo unspecified) | . | . | 3.1 | . | . | . | . | .
CCOc1ccc(N2C(=O)CC(Sc3nc(CC(C)C)ccc3C#N)C2=O)cc1 (stereo unspecified) | 39.4* | -2.6 | 22.9 | -4.3 | 40.7 | 9.9 | 64.8* | -11.6
CCCCCOc1ccc(/C=c2\sc3nc(=O)c(-c4ccccc4)nn3c2=O)cc1OC | 43.0* | -2.6 | 1.7 | -2.2 | -0.8 | 19.7 | 72.0* | -20.2 | DNA FID DR=>79.4
O=C(O)CCCN1C(=O)/C(=C/C=C/c2ccco2)SC1=S | 73.3* | 7.1 | 74.5* | 10.0* | 6.2 | 70.4 | 76.4* | 4.1 | VIM-2 inh confirm=-0.8;TEM-1 counter=-4.0;IMP-1 inh conf=-2.8
COc1ccccc1N1CCN(C(=O)CSc2nc(C)c(Cc3ccccc3)c(=O)[nH]2)CC1 | 41.4* | 1.2 | 6.5 | 0.1 | -7.4 | 16.8 | -18.5 | -42.7
CCC(c1c(C)n(C)n(-c2ccccc2)c1=O)c1c(C)n(C)n(-c2ccccc2)c1=O | 38.6* | 36.3* | -3.1 | 39.2* | -6.8 | -1.6 | -13.4 | -2.5 | VIM-2 inh confirm=-2.5;TEM-1 counter=-4.3;IMP-1 inh conf=-3.6
Cc1cc(/C=C2/C(=N)N3C(c4ccccc4)=CSC3=NC2=O)c(C)n1-c1ccccc1 | 15.3 | -1.7 | 44.9 | -3.1 | 6.0 | 18.4 | . | .
CCCn1c(=O)[nH]c(=O)c2c1nc(-c1cccs1)n2CCOC | 5.2 | -1.5 | 4.2 | 0.0 | 19.2 | 15.4 | . | .
COc1ccc(CN2C(=O)c3cccnc3C2=O)cc1S(=O)(=O)N1CCOc2ccc(C)cc21 | -7.0 | 0.5 | 8.1 | -0.1 | -32.9 | 8.7 | . | .
COc1ccc(CN2CCNC(=O)C2CC(=O)N(C)CCCN2CCOCC2)cc1C (stereo unspecified) | -0.1 | -1.0 | 6.9 | -0.8 | 15.4 | -15.4 | . | .
O=c1c(O)cccc2cc(O)c(O)c(O)c12 | 53.1* | 5.3 | -15.9 | 7.7* | -5.9 | ? | 107.8* | 12.8
Cc1c(O)ccc(C(=O)CN2CCN(Cc3ccc4c(c3)OCO4)CC2)c1O | 84.3* | 91.0* | -2.5 | 87.4* | 0.3 | 2.0 | -4.5 | 34.5 | VIM-2 inh confirm=-0.9;TEM-1 counter=-5.6;IMP-1 inh conf=-2.2
Cc1nc2sc(C)c(C)c2c(=O)[nH]1 | -3.5 | 0.3 | -7.5 | -1.4 | -0.8 | -2.8 | . | .
CCc1nc(SCC(=O)OC)c2c3c(sc2n1)COC(C)(C)C3 | -11.7 | 0.8 | -4.6 | -2.6 | 24.8 | 10.7 | . | .
Cc1[nH]c(C)c(S(=O)(=O)N(Cc2ccccc2)C(C)(C)C)c1C(=O)N1CCCC1 | 38.1* | 1.0 | -7.4 | 1.9 | 34.1 | 8.3 | -9.7 | -32.7
COc1cc(OC)c(-c2c3cc(O)c(=O)cc-3oc3cc(O)c(O)cc23)cc1OC | 50.7* | 15.5* | -17.9 | 7.0* | -11.7 | 80.1* | 85.5* | -167.0 | VIM-2 inh confirm=48.9*;TEM-1 counter=74.6*;IMP-1 inh conf=45.9*
Cc1cc(OC(=O)c2ccc(S(=O)(=O)N(C)C)cc2)c([N+](=O)[O-])c(=O)[nH]1 | 9.0 | -1.6 | 2.5 | -2.5 | 26.7 | 3.3 | . | .
